These results are taken from ChEMBL document CHEMBL4406821, “Novel dual inhibitors targeting CDK4 and VEGFR2 synergistically suppressed cancer progression and angiogenesis” (Eur J Med Chem, 2019).

Activity calls are given as the source filed them. The rule behind the calls is not given here.

Data set [1] concerns T47D. Briefly: Induction of cell cycle arrest in human T47D cells assessed as accumulation in G2/M phase at 40 nM incubated for 36 hrs by propidium iodide staining based flow cytometry. In kind it is functional. Put shortly:
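Cells were treated with graded concentrations for 36 h, then fixed overnight in 70% ice-cold ethanol at 4°C and resuspended in PBS. Staining used 50 µg/ml PI plus 5 µg/ml RNase at 37°C for 30 min. DNA content was analysed by FACS to give G0/G1, S and G2/M fractions.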
Background: Flow cytometry measures light scatter and fluorescence of single cells or particles in a stream.

The subject of data set [2] is T47D. Briefly: Antiproliferative activity against human T47D cells assessed as reduction in cell viability at 40 nM incubated for 48 hrs by EdU staining based laser scanning confocal microscopy. It is filed as functional. The essentials: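 Cells, 5×10^4, were seeded in 24-well plates and treated for 48 h. They were then labeled using an EdU Apollo 488 imaging kit with Hoechst 33342 nuclear stain and imaged by laser scanning confocal microscopy. Percent EdU-positive cells = EdU-positive/Hoechst-stained × 100%.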

Data set [3] concerns the target Tyrosine-protein kinase TXK (Homo sapiens) (UniProt P42681). Briefly: Inhibition of recombinant human TXK (256 to end residues) at 1 uM using GEEPLYWSFPAKKK as substrate incubated for 40 mins in presence of [gamma-33P]-ATP by scintillation counting method relative to control. The essentials:
(§1)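 Tested at a single 1 uM in an outsourced commercial kinase-profiling panel, read as percent inhibition. Each value is the mean of two independent experiments.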

The test system of data set [4] is Platelet-derived growth factor receptor alpha (Homo sapiens), P16234 [V561D]. Briefly: Inhibition of recombinant human PDGFRalpha V561D mutant (550 to end residues) at 1 uM using GGMEDIYFEFMGGKKK as substrate incubated for 40 mins in presence of [gamma-33P]-ATP by scintillation counting method relative to control. Put shortly: as §1
The target of data set [5] is Myotonin-protein kinase (Homo sapiens) (UniProt Q09013). Briefly: Inhibition of recombinant human DMPK (1 to 549 residues) at 1 uM using KKSRGDYMTMQIG as substrate incubated for 40 mins in presence of [gamma-33P]-ATP by scintillation counting method relative to control. The essentials:
(§2)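 Kinase panel profiling at 1 μM performed by Eurofins KinaseProfiler; percent inhibition reported as mean of two independent experiments.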

In data set [6] the target is NUAK family SNF1-like kinase 2 (Homo sapiens) (UniProt Q9H093). Briefly: Inhibition of recombinant human full length NUAK2 at 1 uM using KKKVSRSGLYRSPSMPENLNRPR as substrate incubated for 40 mins in presence of [gamma-33P]-ATP by scintillation counting method relative to control.
Sequence of NUAK family SNF1-like kinase 2 (Homo sapiens) (Q9H093 whole entry): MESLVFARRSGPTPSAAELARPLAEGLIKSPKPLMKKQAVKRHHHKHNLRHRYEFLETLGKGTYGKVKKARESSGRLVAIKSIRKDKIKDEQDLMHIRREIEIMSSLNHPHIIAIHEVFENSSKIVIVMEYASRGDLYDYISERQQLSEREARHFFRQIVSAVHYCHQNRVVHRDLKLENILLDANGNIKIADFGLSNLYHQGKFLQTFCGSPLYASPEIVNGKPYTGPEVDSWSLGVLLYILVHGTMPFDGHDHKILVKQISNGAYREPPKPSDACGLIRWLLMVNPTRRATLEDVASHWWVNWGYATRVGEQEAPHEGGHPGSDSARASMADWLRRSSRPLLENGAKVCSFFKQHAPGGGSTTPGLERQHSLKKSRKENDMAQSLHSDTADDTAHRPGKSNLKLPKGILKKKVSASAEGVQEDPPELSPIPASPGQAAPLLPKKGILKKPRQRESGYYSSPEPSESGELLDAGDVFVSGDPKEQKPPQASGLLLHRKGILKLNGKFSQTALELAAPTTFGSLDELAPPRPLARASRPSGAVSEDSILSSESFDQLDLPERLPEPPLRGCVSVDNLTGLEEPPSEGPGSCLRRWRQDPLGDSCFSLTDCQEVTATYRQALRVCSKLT
The target in data set [7] is RAC-gamma serine/threonine-protein kinase (Homo sapiens) (UniProt Q9Y243). Briefly: Inhibition of recombinant human PKBgamma (117 to end residues) at 1 uM using GRPRTSSFAEGKK as substrate incubated for 40 mins in presence of [gamma-33P]-ATP by scintillation counting method relative to control.
Data set [8] in a line: VRT (0 to t) in Sprague-Dawley rat at 10 mg/kg, iv by HPLC-MS analysis. It is filed as ADME, organism-based. The settings on record: in vivo.
The target of data set [9] is Calcium/calmodulin-dependent protein kinase type 1G (Homo sapiens) (UniProt Q96NX5). Briefly: Inhibition of recombinant full length human CAMKIgamma at 1 uM using KKLRRTLSFAEPG as substrate incubated for 40 mins in presence of [gamma-33P]-ATP by scintillation counting method relative to control. The essentials:
as §2

For another data set, the system named is HeLa. Briefly: Induction of apoptosis in human HeLa cells assessed as decrease in Ki67 expression at 40 to 80 nM incubated for 48 hrs by Western blot analysis. In kind it is functional, cell-based. The essentials:
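Cells were treated for 48 h, washed three times with PBS, and lysed in RIPA buffer. Immunoblots used anti-Rb, anti-phospho-Rb, anti-Ki67 and anti-Bcl-2 (each 1:1000), with β-actin as loading control.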
On the technique in general: In western blotting, separated proteins are transferred to a membrane and probed.

Data set [10] addresses PI3-kinase p110-delta/p85-alpha (Homo sapiens) (UniProt P27986+O00329). Briefly: Inhibition of recombinant human full length PI3K p110delta/p85alpha at 1 uM using phosphatidylinositol-4, 5-bisphosphate as substrate incubated for 40 mins in presence of [gamma-33P]-ATP by scintillation counting method relative to control. It is filed as protein-complex assay.
Data set [11] has as its target [Pyruvate dehydrogenase (acetyl-transferring)] kinase isozyme 4, mitochondrial (Homo sapiens) (UniProt Q16654). Briefly: Inhibition of recombinant human full length PDHK4 at 1 uM using KKKYHGHSMSDPGVSYRT as substrate incubated for 40 mins in presence of [gamma-33P]-ATP by scintillation counting method relative to control. Put shortly: as §1
The test system of another data set is SiHa. Briefly: Induction of apoptosis in human SiHa cells assessed as decrease in Rb phosphorylation incubated for 48 hrs by Western blot analysis. In kind it is functional, cell-based. Put shortly: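 Cancer cells were exposed to graded concentrations for 48 h, washed three times in PBS and lysed in RIPA buffer. Immunoblots were probed with anti-Rb, anti-phospho-Rb, anti-Ki67 and anti-Bcl-2, each at 1:1000. β-actin served as loading control.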

The test system of data set [12] is Serine/threonine-protein kinase Chk2 (Homo sapiens), O96017 [I157T]. Briefly: Inhibition of recombinant human CHK2 I157T mutant (5 to end residues) at 1 uM using KKKVSRSGLYRSP as substrate incubated for 40 mins in presence of [gamma-33P]-ATP by scintillation counting method relative to control. Put shortly:
as §2

Data set [13] has as its target Serine/threonine-protein kinase PAK 5 (Homo sapiens) (UniProt Q9P286). Briefly: Inhibition of recombinant human PAK5 (425 to end residues) at 1 uM using RRRLSFAEPG as substrate incubated for 40 mins in presence of [gamma-33P]-ATP by scintillation counting method relative to control.
The target of data set [14] is Serine/threonine-protein kinase PAK 6 (Homo sapiens) (UniProt Q9NQU5). Briefly: Inhibition of recombinant human PAK6 (382 to end residues) at 1 uM using RRRLSFAEPG as substrate incubated for 40 mins in presence of [gamma-33P]-ATP by scintillation counting method relative to control.
Data set [15] addresses Serine/threonine-protein kinase/endoribonuclease IRE1 (Homo sapiens) (UniProt O75460). Briefly: Inhibition of recombinant human IRE1 (465 to end residues) at 1 uM using myelin basic protein as substrate incubated for 40 mins in presence of [gamma-33P]-ATP by scintillation counting method relative to control.
Data set [16] has as its target STE20-like serine/threonine-protein kinase (Homo sapiens) (UniProt Q9H2G2). Briefly: Inhibition of recombinant human SLK (1 to 373 residues) at 1 uM using RLGRDKYKTLRQIRQ as substrate incubated for 40 mins in presence of [gamma-33P]-ATP by scintillation counting method relative to control.
The target in data set [17] is Proto-oncogene tyrosine-protein kinase Src (Homo sapiens) (UniProt P12931). Briefly: Inhibition of full length recombinant human c-SRC at 1 uM using KVEKIGEGTYGVV as substrate incubated for 40 mins in presence of [gamma-33P]-ATP by scintillation counting method relative to control. Put shortly:
as §2

The next data set concerns the target CDK2/Cyclin A2 (Homo sapiens, UniProt P24941). Briefly: Inhibition of recombinant human full length CDK2/CyclinA using as histone H1 substrate incubated for 40 mins in presence of [gamma-33P]-ATP by scintillation counting method. It is filed as protein-complex assay.

Sequence of [Pyruvate dehydrogenase (acetyl-transferring)] kinase isozyme 4, mitochondrial (Homo sapiens) (Q16654 whole entry, looked up): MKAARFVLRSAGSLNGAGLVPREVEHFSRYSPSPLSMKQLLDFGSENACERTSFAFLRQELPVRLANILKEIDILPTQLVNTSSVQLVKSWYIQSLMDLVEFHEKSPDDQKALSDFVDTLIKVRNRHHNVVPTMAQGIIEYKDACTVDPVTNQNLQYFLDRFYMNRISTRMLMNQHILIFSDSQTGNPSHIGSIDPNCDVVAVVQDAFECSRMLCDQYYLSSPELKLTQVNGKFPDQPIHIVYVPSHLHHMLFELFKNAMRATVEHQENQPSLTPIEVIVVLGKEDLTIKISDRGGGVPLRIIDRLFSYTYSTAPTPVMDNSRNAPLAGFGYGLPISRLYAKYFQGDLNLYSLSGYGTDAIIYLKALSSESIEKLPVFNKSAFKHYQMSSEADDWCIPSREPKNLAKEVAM
Sequence of Calcium/calmodulin-dependent protein kinase type 1G (Homo sapiens) (Q96NX5 whole entry): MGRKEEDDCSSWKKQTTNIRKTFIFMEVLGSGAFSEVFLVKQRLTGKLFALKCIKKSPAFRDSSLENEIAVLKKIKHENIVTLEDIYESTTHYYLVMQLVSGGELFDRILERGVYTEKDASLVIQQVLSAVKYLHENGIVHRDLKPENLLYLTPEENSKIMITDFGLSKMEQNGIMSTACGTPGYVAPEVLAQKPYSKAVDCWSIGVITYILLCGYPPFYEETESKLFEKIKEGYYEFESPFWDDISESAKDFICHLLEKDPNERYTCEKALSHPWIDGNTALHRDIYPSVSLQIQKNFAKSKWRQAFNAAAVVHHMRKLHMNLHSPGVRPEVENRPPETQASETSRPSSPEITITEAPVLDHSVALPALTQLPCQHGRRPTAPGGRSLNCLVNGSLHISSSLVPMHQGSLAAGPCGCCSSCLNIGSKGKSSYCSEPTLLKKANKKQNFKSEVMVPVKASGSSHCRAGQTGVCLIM
Sequence of Myotonin-protein kinase (Homo sapiens) (Q09013 whole entry, the tested form may be a part): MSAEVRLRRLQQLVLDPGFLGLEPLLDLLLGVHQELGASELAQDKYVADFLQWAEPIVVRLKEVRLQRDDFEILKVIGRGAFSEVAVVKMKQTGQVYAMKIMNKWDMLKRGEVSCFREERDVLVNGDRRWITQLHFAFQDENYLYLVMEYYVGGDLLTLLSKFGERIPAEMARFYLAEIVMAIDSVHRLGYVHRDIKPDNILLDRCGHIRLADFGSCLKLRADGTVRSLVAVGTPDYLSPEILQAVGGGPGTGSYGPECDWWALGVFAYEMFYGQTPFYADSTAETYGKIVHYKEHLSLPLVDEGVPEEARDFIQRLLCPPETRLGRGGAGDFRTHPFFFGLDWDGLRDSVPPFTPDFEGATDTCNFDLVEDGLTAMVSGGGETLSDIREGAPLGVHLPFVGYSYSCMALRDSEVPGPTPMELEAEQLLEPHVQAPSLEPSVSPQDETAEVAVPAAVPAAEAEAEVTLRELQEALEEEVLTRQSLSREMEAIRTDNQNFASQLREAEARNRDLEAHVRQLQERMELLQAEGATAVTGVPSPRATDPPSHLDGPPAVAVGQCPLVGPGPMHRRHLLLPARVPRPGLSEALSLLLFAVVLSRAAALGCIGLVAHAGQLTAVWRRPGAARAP
Sequence of Serine/threonine-protein kinase PAK 5 (Homo sapiens) (Q9P286 whole entry, looked up): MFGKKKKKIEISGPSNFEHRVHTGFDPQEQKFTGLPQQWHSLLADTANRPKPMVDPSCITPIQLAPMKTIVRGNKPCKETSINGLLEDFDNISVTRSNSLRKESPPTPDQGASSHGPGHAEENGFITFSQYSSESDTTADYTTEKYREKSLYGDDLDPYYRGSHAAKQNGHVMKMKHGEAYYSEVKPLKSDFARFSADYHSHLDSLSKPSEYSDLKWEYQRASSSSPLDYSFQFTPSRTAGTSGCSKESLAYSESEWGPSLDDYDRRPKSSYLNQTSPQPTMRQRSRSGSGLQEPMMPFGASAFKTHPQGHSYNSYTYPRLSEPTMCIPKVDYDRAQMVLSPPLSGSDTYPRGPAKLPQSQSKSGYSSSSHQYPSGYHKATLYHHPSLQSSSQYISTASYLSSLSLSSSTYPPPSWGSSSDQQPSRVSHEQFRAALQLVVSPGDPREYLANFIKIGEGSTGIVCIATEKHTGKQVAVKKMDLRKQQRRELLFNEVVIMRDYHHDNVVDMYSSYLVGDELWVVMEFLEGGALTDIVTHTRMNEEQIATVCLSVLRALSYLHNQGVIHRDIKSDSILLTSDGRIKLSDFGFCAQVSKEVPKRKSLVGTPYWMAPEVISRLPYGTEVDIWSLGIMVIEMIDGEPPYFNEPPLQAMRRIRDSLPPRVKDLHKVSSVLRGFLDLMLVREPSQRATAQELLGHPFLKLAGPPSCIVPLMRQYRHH
Sequence of STE20-like serine/threonine-protein kinase (Homo sapiens) (Q9H2G2 whole entry, looked up, the tested form may be a part): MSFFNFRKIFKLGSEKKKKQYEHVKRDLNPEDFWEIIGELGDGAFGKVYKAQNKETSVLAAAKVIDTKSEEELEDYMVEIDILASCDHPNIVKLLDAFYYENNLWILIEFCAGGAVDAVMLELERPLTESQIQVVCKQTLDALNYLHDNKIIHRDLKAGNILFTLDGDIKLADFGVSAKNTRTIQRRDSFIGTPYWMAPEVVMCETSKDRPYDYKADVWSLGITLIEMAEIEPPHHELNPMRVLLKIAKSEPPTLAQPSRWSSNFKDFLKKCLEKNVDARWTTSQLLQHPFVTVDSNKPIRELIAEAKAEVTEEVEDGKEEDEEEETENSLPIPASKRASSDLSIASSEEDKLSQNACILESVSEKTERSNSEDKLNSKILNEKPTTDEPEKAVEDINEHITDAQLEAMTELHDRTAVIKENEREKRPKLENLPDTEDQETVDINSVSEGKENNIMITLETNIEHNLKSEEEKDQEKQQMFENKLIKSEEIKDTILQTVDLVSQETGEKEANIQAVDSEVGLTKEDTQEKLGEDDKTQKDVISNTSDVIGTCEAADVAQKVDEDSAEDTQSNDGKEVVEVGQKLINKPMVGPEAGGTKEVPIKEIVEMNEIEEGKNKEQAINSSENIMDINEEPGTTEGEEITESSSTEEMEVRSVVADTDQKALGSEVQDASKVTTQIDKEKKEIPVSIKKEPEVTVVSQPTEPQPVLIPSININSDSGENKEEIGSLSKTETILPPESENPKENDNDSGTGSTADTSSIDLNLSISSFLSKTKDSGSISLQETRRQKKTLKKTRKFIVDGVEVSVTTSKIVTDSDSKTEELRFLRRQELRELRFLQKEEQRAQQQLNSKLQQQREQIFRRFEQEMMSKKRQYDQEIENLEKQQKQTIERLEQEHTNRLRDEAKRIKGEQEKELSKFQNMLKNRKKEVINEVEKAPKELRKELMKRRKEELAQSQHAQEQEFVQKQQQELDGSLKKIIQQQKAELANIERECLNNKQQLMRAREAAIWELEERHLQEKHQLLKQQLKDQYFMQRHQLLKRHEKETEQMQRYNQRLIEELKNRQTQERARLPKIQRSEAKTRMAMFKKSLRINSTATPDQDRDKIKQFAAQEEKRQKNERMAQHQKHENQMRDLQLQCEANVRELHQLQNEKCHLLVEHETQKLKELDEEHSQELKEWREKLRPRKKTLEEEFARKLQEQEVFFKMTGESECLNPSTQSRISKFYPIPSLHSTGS
Sequence of Proto-oncogene tyrosine-protein kinase Src (Homo sapiens) (P12931 2-536 limits assumed): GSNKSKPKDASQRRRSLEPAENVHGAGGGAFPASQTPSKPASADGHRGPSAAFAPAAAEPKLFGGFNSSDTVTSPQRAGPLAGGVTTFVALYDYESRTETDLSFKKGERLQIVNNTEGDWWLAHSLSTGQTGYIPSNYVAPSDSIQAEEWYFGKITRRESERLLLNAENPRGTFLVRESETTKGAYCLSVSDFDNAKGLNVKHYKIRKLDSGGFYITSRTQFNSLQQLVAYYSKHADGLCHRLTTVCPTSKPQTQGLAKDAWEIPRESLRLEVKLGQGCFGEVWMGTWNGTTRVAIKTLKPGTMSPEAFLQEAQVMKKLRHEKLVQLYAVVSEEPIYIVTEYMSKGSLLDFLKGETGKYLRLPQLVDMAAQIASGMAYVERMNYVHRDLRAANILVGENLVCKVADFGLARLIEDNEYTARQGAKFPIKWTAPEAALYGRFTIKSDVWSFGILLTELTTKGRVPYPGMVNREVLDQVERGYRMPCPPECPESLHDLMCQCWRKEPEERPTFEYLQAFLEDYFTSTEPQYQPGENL

What is called inhibition is the drop in the measured response relative to a control, in per cent. As for `COc1cc2nccc(Oc3ccc(NC(=O)C4(C(=O)Nc5ccc(F)cc5)CC4)cc3)c2cc1OC` [CABOZANTINIB], in the data set on T47D [1], the outcome was Active. The inhibition result in the data set on T47D [2] was “Active”.
Usually IC50 stands for the concentration needed to halve the response being measured. In the case of `Cc1ccc(NC(=O)C2(C(=O)Nc3ccc(Nc4ncc(F)c(-c5cc(F)c6nc(C)n(C(C)C)c6c5)n4)cc3)CC2)cc1`, the inhibition in data set [3] was determined as 0%; in data set [4], 70%; in data set [5] it was 10%; in [6] it was 67%; in [7], 64%; in data set [9], 5%. Further, the inhibition is 12% in data set [10]; 0% in data set [11]; 24% in [12]; 28% in data set [13]; 12% in data set [14]; 33% in [15]. Further, the inhibition was determined as 90% in data set [16] and 80% in data set [17]. Moreover, in [8], the “VRT(t)” value worked out at 2 h. In addition, in the data set with HeLa, the outcome was Active. Moreover, in the data set on SiHa, the Activity entry was “Dose-dependent effect”. In addition, the IC50 on CDK2/Cyclin A2 was 230 nM.
